Test results published in ChEMBL document CHEMBL5131497, “Design, Synthesis, and Characterization of TNP-2198, a Dual-Targeted Rifamycin-Nitroimidazole Conjugate with Potent Activity against Microaerophilic and Anaerobic Bacterial Pathogens” (J Med Chem, 2022).
Converted amounts (≈) assume the structure as drawn.

Experiments:
Bacteroides fragilis = test: Antibacterial activity against metronidazole-resistant Bacteroides fragilis MMX 3387; type: functional
[1] = Drug distribution in Sprague-Dawley rat large intestine content measured at 2 hrs; type: ADME, tissue-based; conditions: read-out: Ct
Procedure, shortened: (§1)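 Sprague–Dawley rats were dosed with TNP-2198. Concentrations were measured in plasma (ng/mL) and in tissues or contents (ng/g) at 0.5, 2, 6, 12 and 24 h after dosing. Values below the limit of quantification are reported as BLOQ.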

Prevotella bivia = test: Antibacterial activity against metronidazole-resistant Prevotella bivia MMX 3454; type: functional
Gardnerella vaginalis [2] = test: Antibacterial activity against Gardnerella vaginalis clinical isolate USA; type: functional
Gardnerella vaginalis [3] = test: Resistance development in Gardnerella vaginalis MMX 5973 assessed as spontaneous resistance frequency using at 4.50 x 10^8 CFU inoculum at 4 ug/ml; type: functional; conditions: dose 4 µg/ml
Procedure, shortened: (§2)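 Resistant colonies were counted at each drug concentration in two separate tests (test 1, test 2) and averaged. The spontaneous resistance frequency was taken from the mean colony count relative to the inoculum plated. Drug levels tested were 0.5, 1, 2 and 4 µg/mL, and a mutation prevention concentration (MPC) was also reported.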

Bacteroides ovatus = test: Antibacterial activity against metronidazole-resistant Bacteroides ovatus MMX 3504; type: functional
Helicobacter pylori [4] = test: Antibacterial activity against rifampicin-resistant Helicobacter pylori CB1903 harboring rpoBD530V mutant measured after 5 days by agar dilution method; type: functional; conditions: CB1903, 120 h, time 5 day
Procedure, shortened: (§3)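 Agar dilution per CLSI. Wild-type ATCC 700392 (CB1531) and its derivatives carry defined resistance determinants. Drugs, alone or in 1:1 molar mixtures, were diluted 2-fold from 100× stocks into Mueller–Hinton agar with aged (≥2 weeks) sheep blood (5% v/v). MIC read after 5 days at 35 °C under microaerobic conditions from a campylobacter gas-generating system.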

Helicobacter pylori [5] = test: Resistance development in Helicobacter pylori MMX 3719 assessed as mutation prevention concentration using at 1.90 x 10^8 CFU inoculum; type: functional; conditions: dose 0.5 µg/ml
Procedure, shortened: (§4)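 H. pylori MMX 3719 exposed to 0.5, 1, 2 and 4 µg/mL drug with an inoculum of 1.90×10^8 CFU at each level. Two independent tests were run, and resistant colonies were counted and averaged. A spontaneous resistance frequency was reported for each concentration, and the MPC was taken across the concentrations tested.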

[6] = Drug distribution in Sprague-Dawley rat gums measured at 6 hrs; type: ADME, tissue-based, Gingiva; conditions: read-out: Ct; procedure, shortened: as §1
[7] = Drug distribution in Sprague-Dawley rat vaginal tissue measured at 6 hrs; type: ADME, tissue-based, Vagina; conditions: female, read-out: Ct; procedure, shortened: as §1
Prevotella disiens = test: Antibacterial activity against Prevotella disiens MMX 3446; type: functional
Fusobacterium nucleatum = test: Antibacterial activity against Fusobacterium nucleatum ATCC 25586; type: functional
[8] = Drug distribution in Sprague-Dawley rat plasma measured at 6 hrs; type: ADME, cell-free; procedure, shortened: as §1
[9] = Drug distribution in Sprague-Dawley rat stomach tissue measured at 2 hrs; type: ADME, tissue-based; conditions: read-out: Ct; procedure, shortened: as §1
Clostridioides difficile [10] = test: Antibacterial activity against Clostridioides difficile clinical isolate China; type: functional
[11] = Half life in Sprague-Dawley rat at 10 mg/kg, iv; type: ADME, organism-based; conditions: in vivo
Clostridioides difficile [12] = test: Antibacterial activity against Clostridioides difficile clinical isolate USA; type: functional
[13] = Volume of distribution at steady state in C57BL/6 mouse at 5 mg/kg, iv; type: ADME, organism-based; conditions: in vivo, read-out: Vdss
[14] = Drug distribution in Sprague-Dawley rat large intestine content measured at 12 hrs; type: ADME, tissue-based; conditions: read-out: Ct; procedure, shortened: as §1
Helicobacter pylori [15] = test: Resistance development in Helicobacter pylori MMX 3719 assessed as spontaneous resistance frequency using at 1.90 x 10^8 CFU inoculum at 2 ug/ml; type: functional; conditions: dose 2 µg/ml; procedure, shortened: as §4
Helicobacter pylori [16] = test: Antibacterial activity against Helicobacter pylori clinical isolate China; type: functional
[17] = Clearance in C57BL/6 mouse at 5 mg/kg, iv; type: ADME, organism-based; conditions: in vivo
Procedure, shortened: (§5)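 Plasma PK after single intravenous or oral dosing. Mice C57BL/6 at 5 mg/kg IV or 20 mg/kg PO; Sprague–Dawley rats at 10 mg/kg IV or 50 mg/kg PO; beagle dogs at 5 mg/kg IV or 25 mg/kg PO. AUC reported in ng·h/mL. Clearance from the IV arms in mL/min·kg.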

[18] = Drug distribution in Sprague-Dawley rat large intestine tissue measured at 24 hrs; type: ADME, tissue-based; conditions: read-out: Ct; procedure, shortened: as §1
[19] = AUC in C57BL/6 mouse at 5 mg/kg, iv; type: ADME, organism-based; set-up: dose 5 mg/kg, route iv; conditions: in vivo; procedure, shortened: as §5
[20] = Tmax in Beagle dog at 25 mg/kg, po; type: ADME, organism-based, Canis lupus familiaris; conditions: in vivo
Bifidobacterium longum = test: Antibacterial activity against Bifidobacterium longum ATCC 15707; type: functional
[21] = Drug distribution in Sprague-Dawley rat brain measured at 24 hrs; type: ADME, tissue-based; conditions: in vivo, BLD = below limit of detection; procedure, shortened: as §1
[22] = Drug distribution in Sprague-Dawley rat plasma measured at 24 hrs; type: ADME, cell-free; conditions: BLD = below limit of detection; procedure, shortened: as §1
Helicobacter pylori [23] = test: Antibacterial activity against Helicobacter pylori clinical isolate USA; type: functional
Helicobacter pylori [24] = test: Antibacterial activity against Helicobacter pylori infected in C57/BL6 mouse assessed as bacterial load in stomach at 5 mg/kg administered twice daily via oral gavage starting from 7 days post inoculation and administered for 7 days (reference value: 5.25 log10CFU); type: functional; conditions: time 7 day
[25] = Half life in Sprague-Dawley rat at 50 mg/kg, po; type: ADME, organism-based; conditions: in vivo
[26] = Drug distribution in Sprague-Dawley rat vaginal tissue measured at 24 hrs; type: ADME, tissue-based, Vagina; conditions: in vivo, BLD = below limit of detection; procedure, shortened: as §1
Clostridioides difficile [27] = test: Resistance development in Clostridioides difficile MMX 4381 assessed as spontaneous resistance frequency using at 1.23 x 10^9 CFU inoculum at 4 ug/ml; type: functional; conditions: dose 4 µg/ml
Clostridium sporogenes = test: Antibacterial activity against Clostridium sporogenes ATCC 19404; type: functional
[28] = Oral bioavailability in Beagle dog at 25 mg/kg; type: ADME, organism-based, Canis lupus familiaris; conditions: in vivo
Gardnerella vaginalis [29] = test: Resistance development in Gardnerella vaginalis MMX 5973 assessed as spontaneous resistance frequency using at 4.50 x 10^8 CFU inoculum at 2 ug/ml; type: functional; conditions: dose 2 µg/ml; procedure, shortened: as §2
[30] = Drug distribution in Sprague-Dawley rat ascites fluid measured at 12 hrs; type: ADME, tissue-based, Ascitic fluid; conditions: read-out: Ct; procedure, shortened: as §1
Clostridioides difficile [31] = test: Antibacterial activity against Clostridioides difficile BAA 1382; type: functional
[32] = Drug distribution in Sprague-Dawley rat plasma measured at 12 hrs; type: ADME, cell-free; procedure, shortened: as §1
Helicobacter pylori [33] = test: Resistance development in Helicobacter pylori MMX 3719 assessed as spontaneous resistance frequency using at 1.90 x 10^8 CFU inoculum at 1 ug/ml; type: functional; conditions: dose 1 µg/ml; procedure, shortened: as §4
[34] = AUC in Beagle dog at 5 mg/kg, iv; type: ADME, organism-based, Canis lupus familiaris; set-up: dose 5 mg/kg, route iv; conditions: in vivo; procedure, shortened: as §5
[35] = Tmax in C57BL/6 mouse at 20 mg/kg, po; type: ADME, organism-based; conditions: in vivo
[36] = AUC in Sprague-Dawley rat at 50 mg/kg, po; type: ADME, organism-based; set-up: dose 50 mg/kg, route po; conditions: in vivo; procedure, shortened: as §5
[37] = Drug distribution in Sprague-Dawley rat stomach content measured at 0.5 hrs; type: ADME, tissue-based; conditions: read-out: Ct; procedure, shortened: as §1
Helicobacter pylori [38] = test: Antibacterial activity against rifampicin-resistant Helicobacter pylori CB1614 harboring rpoBL525I/D530N mutant measured after 5 days by agar dilution method; type: functional; conditions: CB1614, 120 h, time 5 day; procedure, shortened: as §3
[39] = Oral bioavailability in C57BL/6 mouse at 20 mg/kg; type: ADME, organism-based; conditions: in vivo

CO[C@H]1/C=C/O[C@@]2(C)Oc3c(C)c(O)c4c(c3C2=O)C2=NC3(CCN(CCn5c([N+](=O)[O-])cnc5C)CC3)NC2=C(NC(=O)/C(C)=C\C=C\[C@H](C)[C@H](O)[C@@H](C)[C@@H](O)[C@@H](C)[C@H](OC(C)=O)[C@@H]1C)C4=O [RIFASUTENIZOL]
MIC (Bacteroides fragilis): 0.015 µg/mL (≈ 0.0159 µM)
concentration at 2 h [1]: 1170 ng/g
MIC (Prevotella bivia): 0.015 µg/mL (≈ 0.0159 µM)
MIC (Gardnerella vaginalis [2]): ≤ 0.004 µg/mL
MIC90 (Gardnerella vaginalis [2]): 0.06 µg/mL (≈ 0.0636 µM)
Activity (Gardnerella vaginalis [3]): <2 10^-9No_unit
MIC (Bacteroides ovatus): 0.12 µg/mL (≈ 0.127 µM)
MIC (Helicobacter pylori [4]): 0.125 µg/mL (≈ 0.132 µM)
Activity (Helicobacter pylori [5]): <=0.5 ug ml-1
concentration at 6 h [6]: 3660 ng/g
concentration at 6 h [7]: 2590 ng/g
MIC (Prevotella disiens): 0.015 µg/mL (≈ 0.0159 µM)
MIC (Fusobacterium nucleatum): 0.001 µg/mL (≈ 0.00106 µM)
concentration at 6 h [8]: 1440 ng/mL
concentration at 2 h [9]: 72500 ng/g
MIC (Clostridioides difficile [10]): ≤ 0.06 µg/mL
MIC90 (Clostridioides difficile [10]): 1 µg/mL (≈ 1.06 µM)
half-life [11]: 46.2 min
MIC (Clostridioides difficile [12]): 0.002 µg/mL (≈ 0.00212 µM)
MIC90 (Clostridioides difficile [12]): 1 µg/mL (≈ 1.06 µM)
Vd [13]: 0.9 L/kg
concentration at 12 h [14]: 2980 ng/g
Activity (Helicobacter pylori [15]): <5 10^-9No_unit
MIC (Helicobacter pylori [16]): ≤ 0.002 µg/mL
clearance [17]: 23 mL/min/kg
concentration at 24 h [18]: 7.26 ng/g
AUC [19]: 3760 ng·h/mL
Tmax [20]: 72 min
MIC (Bifidobacterium longum): 0.015 µg/mL (≈ 0.0159 µM)
Ct [21]: Bld
Cp [22]: Bld
MIC (Helicobacter pylori [23]): ≤ 0.001 µg/mL
MIC90 (Helicobacter pylori [23]): 0.125 µg/mL (≈ 0.132 µM)
Activity (Helicobacter pylori [24]): 2.89 log10CFU
half-life [25]: 56.4 min
Ct [26]: Bld
Activity (Clostridioides difficile [27]): <8 10^-9No_unit
MIC (Clostridium sporogenes): 0.015 µg/mL (≈ 0.0159 µM)
bioavailability [28]: 65%
Activity (Gardnerella vaginalis [29]): <2 10^-9No_unit
concentration at 12 h [30]: 84.5 ng/g
MIC (Clostridioides difficile [31]): 0.00025 µg/mL (≈ 0.000265 µM)
concentration at 12 h [32]: 4.33 ng/mL
Activity (Helicobacter pylori [33]): <5 10^-9No_unit
AUC [34]: 4530 ng·h/mL
Tmax [35]: 30 min
AUC [36]: 15400 ng·h/mL
concentration at 0.5 h [37]: 3.26e+06 ng/g
MIC (Helicobacter pylori [38]): 0.125 µg/mL (≈ 0.132 µM)
bioavailability [39]: 20%
